Screening data from PubChem BioAssay.
MDM2 E3 inh = MDM2-luciferase reporter signal enhancers, primary screen, MDM2 E3 ligase inhibitor project, cell-based, luminescence, 1536-well; signal enhancement, % at 5 µM; actives 0.11% (n = 210,000); cell-based MDM2 ubiquitination luciferase reporter, 2 h; 0 = plate control, 100 = twice control, blank-subtracted; AID 1230, 2008; E3 ubiquitin-protein ligase Mdm2 (Homo sapiens), Q00987;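 active = signal enhancement of 30% or more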;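 also: luminescence tracks abundance of the self-degrading MDM2-luciferase fusion protein; higher signal means inhibition of MDM2 E3 ligase activity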
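Assay system: stable mammalian line carrying autodegrading MDM2–luciferase fusion reporter; amount: 2000 cells seeded into each well; buffer or medium: DMEM; benchmarks: plate control and blank wells; signal: luciferase luminescence; timing: 2 h compound exposure at 37 °C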
S1P4 ag = S1P4 receptor agonists, primary screen, cell-based. Sphingosine 1-phosphate receptor 4 (Homo sapiens), O95977. S1P4-expressing cell line, agonist reporter assay. activation, % at 4.98 µM. actives 0.35% (n = 220,000); in the data active = activation above about 11%
S1P3 antagonist = S1P3 receptor antagonists, primary screen, cell-based; Sphingosine 1-phosphate receptor 3 (Homo sapiens), Q99500; CHO S1P3 NFAT-BLA reporter, FRET fluorescence, antagonist mode; inhibition, % at 4.98 µM; actives 0.27% (n = 170,000); AID 485, 2006;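 active = inhibition above the plate cutoff, the mean inhibition of test wells on that plate plus 3 SD, cut at about 28% in these data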;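 also: cells challenged with S1P at its EC80 of 0.8 µM; blue over green emission ratio from cleaved BLA substrate after 4 h stimulation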
Target sequence (Q99500 whole entry, looked up): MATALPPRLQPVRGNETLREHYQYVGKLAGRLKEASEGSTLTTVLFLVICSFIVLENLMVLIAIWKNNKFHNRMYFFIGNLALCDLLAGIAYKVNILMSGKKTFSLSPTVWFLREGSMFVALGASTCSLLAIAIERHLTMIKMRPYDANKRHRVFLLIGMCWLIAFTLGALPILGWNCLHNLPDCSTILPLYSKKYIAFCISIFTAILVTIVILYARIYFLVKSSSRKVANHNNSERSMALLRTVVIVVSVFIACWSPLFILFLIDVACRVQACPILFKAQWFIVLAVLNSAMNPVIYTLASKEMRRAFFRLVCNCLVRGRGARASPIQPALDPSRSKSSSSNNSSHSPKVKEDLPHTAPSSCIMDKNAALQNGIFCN
L major viab = Leishmania major promastigote growth inhibition, primary screen | inhibition, % at 10 µM | AID 1063, 2008 | actives 9% (n = 200,000) | Leishmania major promastigotes, resazurin fluorescence viability; in the data active = inhibition above about 50%;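 also: promastigotes grown with compound for 44 hours at 28 °C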
S1P4 antagonist = S1P4 receptor antagonists, primary screen, cell-based | Sphingosine 1-phosphate receptor 4 (Homo sapiens), O95977 | S1P4-expressing cells, antagonist mode, reporter read-out | inhibition, % at 4.98 µM | actives 0.26% (n = 220,000); in the data active = inhibition above about 29%
Hits are given with their value; i = inactive; nt = no result shown. The entries come from a sample that favours hits as a whole.

SMILES	MDM2 E3 inh	S1P4 ag	S1P3 antagonist	L major viab	S1P4 antagonist
O=C(Nc1nc(N2C(=O)c3ccccc3C2=O)n(-c2ccccc2)n1)c1ccc(Cl)cc1	i	i	nt	i	i
Cc1cc(C)cc(N(CCC(=O)O)S(=O)(=O)c2ccc(Cl)cc2)c1	i	i	i	i	i
O=S(=O)(Nc1cccc(-c2cn3cccnc3n2)c1)c1ccccc1	i	i	i	88.4	i
COCCn1c(=NC(=O)c2ccc(S(=O)(=O)N3CCCc4ccccc43)cc2)sc2cc(S(C)(=O)=O)ccc21	41.9	i	i	99.9	i
CCSc1nnc(NC(=O)C2CC2c2ccccc2)s1 (stereo unspecified)	i	i	i	82	i
O=C(CSc1ncn[nH]1)Nc1ccccc1Sc1ccccc1	i	i	nt	70	i
CCNC(=S)NCc1ccco1	i	i	i	59.3	i
CCSc1nnc(NC(=O)C2CCCCC2C(=O)O)s1 (stereo unspecified)	i	i	i	i	i
CC1=NNC(=O)/C1=C\c1cn(-c2ccccc2)nc1-c1cccs1	i	i	i	100	i
COc1cc(Cl)ccc1NC(=S)N(CCCN1CCOCC1)Cc1cn(C)c2ccccc12	i	i	i	89	i
O=C(NCCNC1CCN(Cc2ccccc2)CC1)c1cccs1	i	i	nt	88.3	i
CCc1ccc(-c2cc(C(=O)NN3CCOCC3)c3ccccc3n2)cc1	i	i	nt	i	i
O=C(Nc1nc(-c2ccccc2)cs1)C1CCCN(S(=O)(=O)c2cccc([N+](=O)[O-])c2)C1 (stereo unspecified)	i	i	nt	93	i
O=C1NC(=Nc2ccccc2)c2ccc([N+](=O)[O-])cc21	i	i	i	67	i
O=C(Nc1cccc(F)c1)N1CCN(C/C=C/c2ccccc2)CC1	i	i	nt	68.3	i
Cc1ccc(C)c(N2CCN(C(=O)c3ccc4nc(-c5ccco5)c(-c5ccco5)nc4c3)CC2)c1	i	i	nt	82	i
CC(C(=O)NCCc1ccc(F)cc1)N1CCN(Cc2ccccc2)CC1 (stereo unspecified)	i	i	i	82.8	i
Cc1ccc(N(CCC(=O)Nc2nnc(C3CC3)s2)S(=O)(=O)c2ccccc2)cc1	i	i	i	53	i
COc1ccc(Cn2c(C3CC3)nc3ccc(NC(C)=O)cc3c2=O)cc1	i	i	i	i	i
CCOCCCNC(=O)Cc1ccc(OC)c(OC)c1	i	i	i	i	i
Cc1ccc(OCCCN(C)C)c(Br)c1	i	i	i	60.0	i
COC(=O)c1cc2c(ccn2-c2ccc(F)cc2)n1C(C)C	i	i	nt	i	i
COc1ccc(OC)c(-c2csc(NC(=O)Cc3cccs3)n2)c1	i	i	i	i	i
CC(C)CCn1c(Sc2nc3ccccc3o2)nc2c1c(=O)[nH]c(=O)n2C	i	i	i	95.5	i
COc1ccccc1N1CCN(C2CCN(C3CCC(c4ccccc4)CC3)CC2)CC1 (stereo unspecified)	i	i	i	99	i
SMILES	MDM2 E3 inh	S1P4 ag	S1P3 antagonist	L major viab	S1P4 antagonist
O=C(Nc1ccccc1N1CCOCC1)c1cc(-c2ccco2)nc2ccccc12	i	i	nt	i	i
C/C(=N\NC(=O)c1ccc(CN2CCOCC2)cc1)c1ccc([N+](=O)[O-])cc1	i	i	i	77	i
Cc1ccc(C(=O)N/N=C/c2ccc(-c3ccccc3[N+](=O)[O-])o2)cn1	i	i	i	72	i
CCS(=O)(=O)N1CCCC(C(=O)NCCN2CCC(Cc3ccccc3)CC2)C1 (stereo unspecified)	i	i	i	90	i
Cc1ccc(C(C(=O)NC(C)(C)C)N(Cc2ccco2)C(=O)CCC(=O)Nc2nccs2)cc1 (stereo unspecified)	nt	i	nt	i	i
Cc1cccc2nc(-c3ccccc3)nc(N3CCC(O)(c4ccc(Cl)cc4)CC3)c12	i	i	i	78.8	i
Nc1nnc(SCC(=O)NN2C(=O)NC3(CCCCC3)C2=O)s1	i	i	i	60	i
CCOC(=O)C1CCN(Cc2ccccc2C(F)(F)F)CC1	i	i	i	i	i
Fc1ccc(C(c2nnnn2C2CCCC2)N(Cc2ccco2)CC2CCCO2)cc1 (stereo unspecified)	i	i	nt	78.2	i
CCc1ccccc1NC(=O)CN(C)C(=O)CSc1nc2cc(Cl)ccc2s1	i	i	i	i	i
Clc1ccc(Cl)c(OCCN2CCOCC2)c1	i	i	i	i	i
Oc1cccc(C(Nc2nccs2)c2ccc3cccnc3c2O)c1 (stereo unspecified)	i	i	i	100	i
O=C(CCc1ccc(Oc2cc([N+](=O)[O-])cc([N+](=O)[O-])c2)cc1)N1CCCCC1	i	i	nt	92.4	i
COc1ccc(C)cc1S(=O)(=O)N1CCC(C(=O)N2CCN(C)CC2)CC1	i	i	i	i	i
CN1CCN(CC(O)COc2ccc(OCC(O)CN3CCN(C)CC3)cc2)CC1 (stereo unspecified)	i	i	i	i	i
COCCn1cnc2c1c(=O)n(CC(=O)OCC(=O)NCCCc1ccccc1)c(=O)n2Cc1ccccc1	i	i	i	50.9	i
O=C(Nc1nc(-c2ccccc2)cs1)C1CCCN(S(=O)(=O)c2ccccc2)C1 (stereo unspecified)	i	i	i	i	i
O=C(CN1CCN(c2cccc(C(F)(F)F)c2)CC1)Nc1cccc(C(F)(F)F)c1	i	i	nt	i	i
CC(C)c1ccc(Nc2nnc(SCC(=O)Nc3ncc(S(=O)(=O)c4ccc([N+](=O)[O-])cc4)s3)s2)cc1	i	i	i	i	i
O=C(Cc1ccc(F)cc1)Oc1ccc(C(=S)N2CCCC2)cc1	i	i	i	i	i
Cc1cc(Nc2ccccc2Cl)n2nnnc2n1	i	i	nt	87	i
C=CCn1c(=N)n(CC(O)COc2ccccc2OC)c2ccccc21 (stereo unspecified)	i	i	i	i	i
COc1ccc(-c2nc3nc(N)nn3cc2C)cc1F	i	i	i	i	i
COc1cc(NC(=O)Cn2nc(C(F)(F)F)c(Br)c2C)cc([N+](=O)[O-])c1	i	i	i	98.4	i
OCCNCc1cc(Br)ccc1OCc1ccc(F)cc1	i	i	i	i	i
SMILES	MDM2 E3 inh	S1P4 ag	S1P3 antagonist	L major viab	S1P4 antagonist
CCOC(=O)N1CCN(c2c(N3CCN(c4ccccc4F)CC3)c(=O)c2=O)CC1	i	i	i	nt	i
Cc1ccc(Cn2c(O)c(N=NC(=S)Nc3ccccc3F)c3cc(S(=O)(=O)N4CCOCC4)ccc32)cc1	i	i	i	i	i
Cc1cc(Cl)ccc1OCCCC(=O)N/N=C/c1cccc([N+](=O)[O-])c1	nt	i	i	i	i
Cc1cc(C)c(C#N)c(SCC(=O)C(C)(C)C)n1	i	i	nt	77	i
Cc1cccc(C(=O)Nc2ccc(C(=O)/C=C/c3cccnc3)cc2)c1	i	i	i	100	i
COc1ccc(NS(=O)(=O)c2cccc(C(=O)NNC(=O)c3cc(C)oc3C)c2)cc1	i	i	i	i	i
O=C(Nc1ccc(Cl)c([N+](=O)[O-])c1)C(Sc1ccccc1)c1ccccc1 (stereo unspecified)	i	i	i	i	i
CCC(=O)NC(=S)Nc1ccc(NC(=O)c2ccc(Br)o2)cc1	i	i	i	i	i
CC(C)Cn1c(N)c(C(=O)CSc2ccc3c(c2)OCCO3)c(=O)n(C)c1=O	i	i	i	i	i
CCOC(=O)N1CCC(N2C(=O)c3ccccc3C2Nc2cc(OC)c(OC)c(OC)c2)CC1 (stereo unspecified)	i	i	i	i	i
